Data published in ChEMBL document CHEMBL1156690, “Synthesis, anti-HIV-1 integrase, and cytotoxic activities of 4-chloro-N-(4-oxopyrimidin-2-yl)-2-mercaptobenzenesulfonamide derivatives” (Eur J Med Chem, 2008).
Values belong to the molecule of their own block, whether it stands above or below them.

What was measured:
[1] = biological target: T1, Human immunodeficiency virus type 1 integrase (Human immunodeficiency virus 1, UniProt Q7ZJM1); experiment: Inhibition of HIV1 integrase strand transfer activity
T1 sequence (Q7ZJM1 whole entry): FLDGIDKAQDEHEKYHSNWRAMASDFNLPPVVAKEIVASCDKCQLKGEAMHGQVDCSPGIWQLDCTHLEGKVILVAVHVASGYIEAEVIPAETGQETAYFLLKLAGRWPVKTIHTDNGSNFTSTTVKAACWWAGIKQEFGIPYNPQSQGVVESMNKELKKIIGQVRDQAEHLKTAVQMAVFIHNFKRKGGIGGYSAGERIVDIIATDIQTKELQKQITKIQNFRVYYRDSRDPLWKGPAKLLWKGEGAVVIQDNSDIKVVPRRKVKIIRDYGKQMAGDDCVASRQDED
Summary of the method: (§1)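 HIV-1 integrase (200 nM final) preincubated 30 min at 30 °C with inhibitor in buffer (pH 7.2 MOPS, NaCl, HEPES, EDTA, DTT, 10% glycerol, 7.5 mM MnCl₂, 0.1 mg/ml BSA, 2-mercaptoethanol, 10% DMSO). 20 nM 5'-³²P-labeled linear oligonucleotide substrate then added for 1 h. Quenched with formamide loading dye; products resolved on denaturing 20% polyacrylamide/urea gel. IC₅₀ reported for each step.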

[2] = biological target: T1, Human immunodeficiency virus type 1 integrase; experiment: Inhibition of HIV1 integrase 3' processing activity; summary of the method: as §1
T47D = experiment: Growth inhibition of human T47D cells; format: functional
Summary of the method: (§2)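 Run by the US National Cancer Institute in vitro screen against a panel of 53–57 human tumor cell lines. GI₅₀ is defined as the molar concentration inhibiting 50% net cell growth. TGI is the concentration giving total growth inhibition.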

HOP-62 = experiment: Growth inhibition of human HOP62 cells; format: functional; summary of the method: as §2
KM12 = experiment: Growth inhibition of human KM12 cells; format: functional; summary of the method: as §2
SN12C = experiment: Growth inhibition of human SN12C cells; format: functional; summary of the method: as §2
NCI-H322M = experiment: Growth inhibition of human NCI-H322M cells; format: functional; summary of the method: as §2
LOX IMVI = experiment: Growth inhibition of human LOX IMVI cells; format: functional; details: Homo sapiens, LOX IMVI; summary of the method: as §2
HCC 2998 = experiment: Growth inhibition of human HCC2998 cells; format: functional; summary of the method: as §2
CCRF-CEM = experiment: Growth inhibition of human CCRF-CEM cells; format: functional; summary of the method: as §2
MOLT-4 = experiment: Growth inhibition of human MOLT4 cells; format: functional; summary of the method: as §2
SNB-75 = experiment: Growth inhibition of human SNB75 cells; format: functional; summary of the method: as §2
SF-268 [3] = experiment: (§3) Growth inhibition of human SF268 cells; format: functional; summary of the method: as §2
SR = experiment: Growth inhibition of human SR cells; format: functional; summary of the method: as §2
BT-549 = experiment: Growth inhibition of human BT549 cells; format: functional; summary of the method: as §2
HCT-116 = experiment: Growth inhibition of human HCT116 cells; format: functional; summary of the method: as §2
M14 = experiment: Growth inhibition of human M14 cells; format: functional; summary of the method: as §2
SF-268 [4] = experiment: as §3; format: functional; summary of the method: as §2; remark: listed apart in the source
EKVX = experiment: Growth inhibition of human EKVX cells; format: functional; summary of the method: as §2
NCI-H522 = experiment: Growth inhibition of human NCI-H522 cells; format: functional; summary of the method: as §2
SNB-19 = experiment: Growth inhibition of human SNB19 cells; format: functional; summary of the method: as §2
SK-MEL-5 = experiment: Growth inhibition of human SK-MEL-5 cells; format: functional; summary of the method: as §2
A498 = experiment: Growth inhibition of human A498 cells; format: functional; summary of the method: as §2
Malme-3M = experiment: Growth inhibition of human MALME-3M cells; format: functional; summary of the method: as §2
UACC-62 = experiment: Growth inhibition of human UACC62 cells; format: functional; summary of the method: as §2

- IC50 [1]: 43 µM
- IC50 [2]: 69 µM
Compound: Cc1cc(S(=O)(=O)Nc2nc3cscc3c(=O)n2N)c(S)cc1Cl
- GI50 (SNB-75): 15 µM
- TGI (SNB-75): 58.5 µM
- GI50 (SF-268 [3]): 17.7 µM
- TGI (SF-268 [3]): 68.1 µM

- IC50 [1]: 93 µM
- IC50 [2]: > 100 µM
Compound: COc1ccc(NC(=O)c2cc(S(=O)(=O)Nc3nc4ccccc4c(=O)[nH]3)c(SCc3ccccc3)cc2Cl)cc1

- IC50 [1]: 53 µM
- IC50 [2]: 62 µM
- GI50 (MOLT-4): 19.4 µM
Compound: Cc1cc(S(=O)(=O)Nc2nc3ccsc3c(=O)n2Cc2ccco2)c(S)cc1Cl
- GI50 (SR): 9.9 µM
- TGI (SR): 29.7 µM
- TGI (MOLT-4): 84.2 µM

- GI50 (T47D): > 100 µM
- GI50 (BT-549): > 100 µM
- GI50 (HCT-116): > 100 µM
- GI50 (NCI-H522): > 100 µM
- GI50 (HCC 2998): > 100 µM
- GI50 (SK-MEL-5): > 100 µM
- GI50 (CCRF-CEM): > 100 µM
- IC50 [1]: 4 µM
- IC50 [2]: 6 µM
- GI50 (MOLT-4): > 100 µM
Compound: Cc1cc(S(=O)(=O)Nc2nc3cc(-c4ccc(Cl)cc4)sc3c(=O)n2Cc2ccccc2)c(S)cc1Cl
- GI50 (SR): > 100 µM
- GI50 (HOP-62): > 100 µM
- GI50 (M14): > 100 µM
- GI50 (KM12): > 100 µM
- GI50 (SF-268 [4]): > 100 µM
- GI50 (SN12C): > 100 µM
- GI50 (EKVX): > 100 µM
- GI50 (SNB-75): > 100 µM
- GI50 (LOX IMVI): > 100 µM
- GI50 (SNB-19): > 100 µM
- GI50 (A498): > 100 µM
- GI50 (Malme-3M): > 100 µM
- GI50 (SF-268 [3]): > 100 µM
- GI50 (UACC-62): > 100 µM

- IC50 [1]: 4 µM
- IC50 [2]: 22 µM
Compound: Cc1cc(S(=O)(=O)Nc2nc3cc(C(C)(C)C)sc3c(=O)n2Cc2ccccc2)c(S)cc1Cl

Further lines, the molecule ahead of its results:

Compound: Cc1cc(S(=O)(=O)Nc2nc3ccsc3c(=O)n2N)c(S)cc1Cl
- IC50 [1]: 53 µM
- IC50 [2]: 65 µM

Compound: Cc1cc(S(=O)(=O)Nc2nc3cscc3c(=O)n2Cc2ccccc2)c(S)cc1Cl
- GI50 (T47D): 4.5 µM
- TGI (T47D): 40.8 µM
- GI50 (HOP-62): 16.5 µM
- TGI (HOP-62): 39.3 µM
- GI50 (KM12): 19.9 µM
- TGI (KM12): 74.7 µM
- GI50 (SN12C): 16.6 µM
- TGI (SN12C): 54.5 µM
- GI50 (NCI-H322M): 18.2 µM
- TGI (NCI-H322M): 45.9 µM
- GI50 (LOX IMVI): 18.2 µM
- TGI (LOX IMVI): 51.6 µM
- GI50 (HCC 2998): 18.9 µM
- TGI (HCC 2998): 68.5 µM
- GI50 (CCRF-CEM): 14 µM
- TGI (CCRF-CEM): 47.6 µM
- IC50 [1]: 31 µM
- IC50 [2]: 80 µM
- GI50 (MOLT-4): 3.9 µM
- TGI (MOLT-4): 32.5 µM

Compound: O=C(Nc1ccc(Cl)cc1)c1cc(S(=O)(=O)Nc2nc3ccccc3c(=O)[nH]2)c(SCc2ccccc2)cc1Cl
- IC50 [1]: 52 µM
- IC50 [2]: > 100 µM

Compound: Cc1cc(S(=O)(=O)Nc2nc3cscc3c(=O)[nH]2)c(SCc2ccccc2)cc1Cl
- IC50 [1]: 78 µM
- IC50 [2]: > 100 µM

Compound: Cc1cc(S(=O)(=O)Nc2nc3scc(C)c3c(=O)n2N)c(S)cc1Cl
- IC50 [1]: 81 µM
- IC50 [2]: > 100 µM

Compound: Cc1cc(S(=O)(=O)Nc2nc3ccsc3c(=O)[nH]2)c(SCc2ccccc2)cc1Cl
- IC50 [1]: 70 µM
- IC50 [2]: > 100 µM

Compound: COc1cc2nc(NS(=O)(=O)c3cc(C)c(Cl)cc3S)n(N)c(=O)c2cc1OC
- IC50 [1]: > 100 µM
- IC50 [2]: > 100 µM

Compound: Cc1cc(S(=O)(=O)Nc2nc3ccccc3c(=O)[nH]2)c(SCc2ccccc2)cc1Cl
- IC50 [1]: 83 µM
- IC50 [2]: > 100 µM
